By inhibition in vivo is commonly meant the drop in the measured response relative to a control, in per cent.

Calls of active or inactive are those of the source. The calls are words filed in the database; no cut-off is given here.

For series [1], the system named is Mus musculus. Put plainly: Inhibition of carrageenan-induced paw edema in Swiss albino mouse at 100 mg/kg, po after 180 mins relative to control. To be noted: 3 h. The format is functional. The method, boiled down:
(§1)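 Oral dosing in 0.5% CMC; vehicle to controls. Then carrageenan (0.5 mg/25 ll, freshly suspended in 154 mM saline) injected into the right hind paw subplantar tissue; saline into the left paw. Right-left footpad thickness difference measured by dial gauge calliper every 90 min over 6 h. Inhibition % is relative to vehicle control. n = 6; mean ± SEM.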
(Carrageenan injected into the paw causes an acute inflammation.)

Series [2] has as its system Mus musculus. The series can be described thus: Inhibition of p-benzoquinone-induced writhing in Swiss albino mouse at 200 mg/kg, po relative to control. The format is functional. The essentials: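 Mice, n = 6 per group, dosed orally with a suspension in 0.5% sodium CMC. 60 min later, 0.1 ml/10 g of 2.5% […] p-benzoquinone in distilled water given ip. Abdominal writhes counted per animal for 15 min, starting 5 min after injection. Expressed as % change in mean writhing count versus vehicle controls.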

Series [3] deals with Mus musculus. Put plainly: Inhibition of carrageenan-induced paw edema in Swiss albino mouse at 100 mg/kg, po after 90 mins relative to control. The format is functional. As to conditions: 1.5 h. The method, boiled down: as §1
For series [4], the system named is Mus musculus. Put plainly: Antiinflammatory activity against carrageenan-induced paw edema in Swiss albino mouse assessed as swelling thickness at 100 mg/kg, po after 270 mins. In kind it is functional. The method, boiled down: as §1
For series [5], the system named is Mus musculus. Put plainly: Antiinflammatory activity against carrageenan-induced paw edema in Swiss albino mouse assessed as swelling thickness at 100 mg/kg, po after 90 mins. The format is functional. The method, boiled down: as §1
Series [6] has as its system Mus musculus. The series can be described thus: Antiinflammatory activity in Swiss albino mouse assessed as inhibition of carrageenan-induced paw edema at 50 mg/kg, po. The format is functional.
Series [7] concerns Mus musculus. Put plainly: Inhibition of carrageenan-induced paw edema in Swiss albino mouse at 50 mg/kg, po after 360 mins relative to control. In kind it is functional. As to conditions: 6 h. The method, boiled down:
(§2)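 Mice, n = 6 per group. Test agent given orally as a suspension in 0.5% sodium CMC in distilled water; controls received vehicle only. Afterwards, 0.5 mg/25 ll carrageenan in saline (154 mM NaCl) injected subplantar into the right hind paw, saline into the left. Right-minus-left footpad thickness measured by dial gauge caliper every 90 min for 6 h. Inhibition is relative to vehicle-control group means.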

Series [8] deals with Mus musculus. Put plainly: Inhibition of carrageenan-induced paw edema in Swiss albino mouse at 50 mg/kg, po after 90 mins relative to control. In kind it is functional. As to conditions: 1.5 h. The essentials: as §2
The test system of series [9] is Mus musculus. Put plainly: Gastric-ulcerogenic effect in Swiss albino mouse assessed as lesions at 25 mg/kg, po. In kind it is functional, organism-based. The arrangement: dose 25 mg/kg. The method, boiled down:
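Mice killed under deep ether anesthesia 3 h after the writhing test; the oral dose in 0.5% CMC was the one used in that test. Stomachs removed, opened along the great curvature and examined under a dissecting microscope for lesions or bleeding. Reported as ratio of ulceration; n = 6.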

The subject of series [10] is Mus musculus. The series can be described thus: Analgesic activity against p-benzoquinone-induced abdominal constriction in Swiss albino mouse assessed as number of writhings at 200 mg/kg, po. In kind it is functional, Abdomen. The essentials: (§3)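 Test samples given orally in 0.5% CMC; vehicle to controls. 60 min later, 2.5% (v/v) p-benzoquinone in distilled water, 0.1 ml/10 g, given i.p. Mice housed singly; writhes counted for 15 min starting 5 min after injection. Activity is % change from vehicle controls. n = 6; mean ± SEM.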
(In general: In writhing tests, fewer writhes than in controls are read as antinociception.)

In series [11] the test system is Mus musculus. The series can be described thus: Inhibition of carrageenan-induced paw edema in Swiss albino mouse at 200 mg/kg, po after 270 mins relative to control. The format is functional. To be noted: 4.5 h. The essentials: as §1
Series [12] deals with Mus musculus. The series can be described thus: Antiinflammatory activity against carrageenan-induced paw edema in Swiss albino mouse assessed as swelling thickness at 25 mg/kg, po after 180 mins. In kind it is functional. The essentials: as §1
Series [13] relates to Mus musculus. The series can be described thus: Antiinflammatory activity against carrageenan-induced paw edema in Swiss albino mouse assessed as swelling thickness at 200 mg/kg, po after 360 mins. The format is functional. The essentials:
as §1

The test system of series [14] is Mus musculus. The series can be described thus: Inhibition of carrageenan-induced paw edema in Swiss albino mouse at 25 mg/kg, po after 360 mins relative to control. In kind it is functional. As to conditions: 6 h. The method, boiled down:
as §1

Series [15] has as its system Mus musculus. The series can be described thus: Antiinflammatory activity against carrageenan-induced paw edema in Swiss albino mouse assessed as swelling thickness at 50 mg/kg, po after 360 mins. The format is functional. The essentials:
as §1

The test system of series [16] is Mus musculus. The series can be described thus: Antiinflammatory activity against carrageenan-induced paw edema in Swiss albino mouse assessed as swelling thickness at 200 mg/kg, po after 90 mins. The format is functional. The essentials: as §1
The test system of series [17] is Mus musculus. The series can be described thus: Analgesic activity against p-benzoquinone-induced abdominal constriction in Swiss albino mouse assessed as number of writhings at 25 mg/kg, po. In kind it is functional, Abdomen. The method, boiled down:
as §3

Series [18] concerns Mus musculus. The series can be described thus: Acute toxicity in Swiss albino mouse assessed as lethal effect at 200 mg/kg/day, po after 72 hrs. In kind it is organism-based. The arrangement: route oral. As to conditions: in vivo. The method, boiled down: (§4)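 Oral single dose suspended in 0.5% carboxymethylcellulose, given after a 24 h fast; food and water returned 1 h after dosing. Vehicle-only controls. Mice observed at 1 h, then once daily for 72 h, for toxic signs and mortality.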

In series [19] the test system is Mus musculus. The series can be described thus: Antiinflammatory activity against carrageenan-induced paw edema in Swiss albino mouse assessed as swelling thickness at 50 mg/kg, po after 90 mins. The format is functional. The method, boiled down:
as §1

The test system of series [20] is Mus musculus. The series can be described thus: Antiinflammatory activity against carrageenan-induced paw edema in Swiss albino mouse assessed as swelling thickness at 50 mg/kg, po after 180 mins. The format is functional. The method, boiled down:
as §1

For series [21], the system named is Mus musculus. The series can be described thus: Inhibition of carrageenan-induced paw edema in Swiss albino mouse at 25 mg/kg, po after 90 mins relative to control. To be noted: 1.5 h. The format is functional. The method, boiled down: as §1
The test system of series [22] is Mus musculus. The series can be described thus: Analgesic activity against p-benzoquinone-induced abdominal constriction in Swiss albino mouse assessed as number of writhings at 50 mg/kg, po. In kind it is functional, Abdomen. The method, boiled down:
as §3

Series [23] concerns Mus musculus. The series can be described thus: Acute toxicity in Swiss albino mouse assessed as lethal effect at 50 mg/kg/day, po after 72 hrs. To be noted: in vivo. The arrangement: route oral. In kind it is organism-based. The method, boiled down: as §4
The subject of series [24] is Mus musculus. The series can be described thus: Inhibition of carrageenan-induced paw edema in Swiss albino mouse at 200 mg/kg, po after 360 mins relative to control. In kind it is functional. To be noted: 6 h. The essentials:
as §1

For the compound `CCS(=O)(=O)c1nc(-c2ccc(Cl)cc2)n[nH]1`, the inhibition in vivo at 100 mg/kg is 39.8% in series [1] and 39.3% in series [3]. In addition, the inhibition in vivo at 200 mg/kg in series [2] is 18.5%; in series [11], 14.5%; in [24] it was 18.9%. For the same compound, the Activity in series [4] is given as 34.5 10^-2mm; in series [5] it was 27.2 10^-2mm; in series [10], 44.1; in series [12] it was 49.6 10^-2mm; in [13], 58.4 10^-2mm; in series [15] it was 39.4 10^-2mm. The Activity in series [16] is listed as 45.5 10^-2mm; in [17], 37.8; in series [18], “Non-toxic”; in series [19], 35.4 10^-2mm; in series [20], 36.1 10^-2mm; in series [22], 20.8. Further, the Activity entry in series [23] is “Non-toxic”. The inhibition in vivo at 50 mg/kg turned out to be 40.2% in [6], 45.3% in series [7] and 33.5% in [8]. The outcome in [9] was Active. For the same compound, the inhibition in vivo at 25 mg/kg stood at 15% in series [14] and 13.9% in series [21].
